We go through 37 sequences from the array DNA melting data of Ke et al. (doi:10.1101/2024.01.08.574731).

Data set [1] in a line: folding enthalpy; higher = less favourable; fluorescence melt of hairpins on a sequencing array, two-state fit. The note with it: sodium 0.088 M. A digest of the protocol:
(§1)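 Hairpins were imaged by Cy3 fluorescence on a sequenced MiSeq flow cell with annealed Cy3 and quencher oligos, in 50 mM Na-HEPES pH 8.0, 25 mM NaCl, in 2.5 °C steps up to 60 °C. Bootstrapped two-state fits of normalised signals gave melting temperature and folding enthalpy. Four replicates were combined by inverse variance, and fitted temperatures were raised by 9.35 °C to match UV melts.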

Data set [2] in a line: melting temperature; fluorescence melt of hairpins on a sequencing array, two-state fit, raised by 9.35 °C to match UV melts. The note with it: sodium 0.088 M. The procedure, abridged:
as §1

On to GTTGAGCGAAAGCTAAC (((.(((....)))))), for which the folding enthalpy in data set [1] was -15.2 kcal/mol. Moreover, in data set [2], the Tm was 39.8 °C.
Regarding GTGAGTGGAAACGCTCAC (((((.(....).))))), the folding enthalpy in data set [1] was -42.5 kcal/mol. Further, in data set [2], the Tm is 53.7 °C.
On the same counts, the results for GATGTTCCGAAAGGAATC (((..(((....)))))) are -13.2 kcal/mol and 32.4 °C.
On the same counts, the results for GTACCCGAAAGGGATAC ((((((....))).))) are -15.3 kcal/mol and 47 °C.
As for GATCTGGCATCAGATC ((((((....)))))), the folding enthalpy in data set [1] was -46.2 kcal/mol. In data set [2], the Tm was found to be 54.6 °C.
On the same counts, the results for GAGGTTGGAAACGATCTC (((.(.(....).).))) are -17.3 kcal/mol and 29.5 °C.
As to GAGTATGAAAATACTC ((((((....)))))), the folding enthalpy in data set [1] was -36.5 kcal/mol. The Tm in data set [2] turned out to be 50.3 °C.
On the same counts, the results for GCCGACGAAAGTCTCGGC ((((((....)))..))) are -37.1 kcal/mol and 52 °C.
On the same counts, the results for GTGAGACGAAAGTCCAC (((.(((....)))))) are -22.8 kcal/mol and 53.8 °C.
Taken in the same sequence, the figures for GATCCGCCATCGGATC ((((((....)))))) were -37 kcal/mol and 57.4 °C.
As for GCAATAGAAATATTGC ((((((....)))))), in data set [1], the folding enthalpy was -26.5 kcal/mol. Further, the Tm in data set [2] is 46.4 °C.
On the same counts, the results for GCCGTGCGAAAGCCCAGC ((.(.((....)).).)) are -10.3 kcal/mol and 29.4 °C.
Taken in the same sequence, the figures for GCAGGCGAAAGCCGTTGC ((((((....)))..))) were -12.6 kcal/mol and 53.7 °C.
On the same counts, the results for GAATCAGGAAACTGGTTC (((.(((....))).))) are -31.2 kcal/mol and 42.6 °C.
Consider GTAACCGAAAGGTTTTAC ((((((....)))..))), for which, in data set [1], the folding enthalpy was -8.83 kcal/mol. Also, the Tm in data set [2] is 29.2 °C.
Consider GAGCGGGGAAACCCACTC (((.(((....))).))), for which the folding enthalpy in data set [1] was -28.4 kcal/mol. For the same sequence, in data set [2], the Tm was 46.2 °C.
Taken in the same sequence, the figures for GCTCTGCGAAAGCACTGC ((..(((....)))..)) were -10.7 kcal/mol and 31.6 °C.
On to GGTCTAGGAAACTAGACC (((((((....))))))), for which, in data set [1], the folding enthalpy is -47.7 kcal/mol. For the same sequence, the Tm in data set [2] is 60.5 °C.
Taken in the same sequence, the figures for GATCAGATTCCTGATC ((((((....)))))) were -39 kcal/mol and 48.5 °C.
For GACAGCGAAAGCTTGGTC ((((((....)))..))), the folding enthalpy in data set [1] is -17.9 kcal/mol. Moreover, the Tm in data set [2] was found to be 40 °C.
Take GCCAGGCGAAAGCCCTGC ((..(((....)))..)): the folding enthalpy in data set [1] is -12.4 kcal/mol. For the same sequence, the Tm in data set [2] is 45.1 °C.
On the same counts, the results for GCGGTCGCCGC ((((...)))) are -5.62 kcal/mol and 60.6 °C.
Taken in the same sequence, the figures for GACAAGACGAAAGTCGTC (((..(((....)))))) were -13.1 kcal/mol and 40.8 °C.
In the case of GGTCACGGAAACGTGATC (.(((((....))))).), the folding enthalpy in data set [1] is -30.4 kcal/mol. Besides, the Tm in data set [2] was determined as 53 °C.
Taken in the same sequence, the figures for GCCCCGCGAAAGCCGGGC ((((.((....)).)))) were -18.3 kcal/mol and 66.4 °C.
On the same counts, the results for GCCCTCGAAAGAGTGGC ((((((....))).))) are -31.9 kcal/mol and 58.5 °C.
On the same counts, the results for GTGTAAACGAAAGTTCAC (((..(((....)))))) are -18 kcal/mol and 33.7 °C.
On to GGACTCCGAAAGGAATCC (((.(((....))).))), for which the folding enthalpy in data set [1] is -30.5 kcal/mol. In addition, the Tm in data set [2] was 47.3 °C.
For GGCCCGCGAAAGCGTGCC (((.(((....))).))), the folding enthalpy in data set [1] was -26.5 kcal/mol. Also, the Tm in data set [2] was found to be 67.3 °C.
On the same counts, the results for GTCGGACCGAAAGGTGAC (((..(((....)))))) are -18 kcal/mol and 41.3 °C.
On the same counts, the results for GGACTCGAAAGAGTATCC ((((((....)))..))) are -13.8 kcal/mol and 33.3 °C.
Taken in the same sequence, the figures for GGGTGGGGAAACCCGCTC (.(.(((....))).).) were -17.7 kcal/mol and 49.1 °C.
Take GCGTGAGGAAACTCATGC ((.((((....)))).)): the folding enthalpy in data set [1] is -35.8 kcal/mol. The Tm in data set [2] was 53.4 °C.
Taken in the same sequence, the figures for GATCTAAGCTAGATC ((((((...)))))) were -21.5 kcal/mol and 39.5 °C.
On the same counts, the results for GCCGCGCGAAAGCTCTGC ((.(.((....)).).)) are -10.9 kcal/mol and 30.7 °C.
On the same counts, the results for GTTGCGGGAAACCGCGAC ((.((((....)))).)) are -31 kcal/mol and 60.7 °C.
With GAACCCGGAAACGGGCTC ((.((((....)))).)), in data set [1], the folding enthalpy is -15.4 kcal/mol. For the same sequence, the Tm in data set [2] came to 47.3 °C.
